Bioassay records deposited in PubChem by Broad Institute.
ERAP1 inh – human ERAP1 aminopeptidase inhibitors, primary screen, biochemical, single point, plate reader; Endoplasmic reticulum aminopeptidase 1 (Homo sapiens), Q9NZ08; recombinant ERAP1, Leu-AMC fluorescence, 60 min; inhibition, % at 10.7 µM; actives 0.15% (n = 340,000); AID 652197, 2013;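 active = mean replicate inhibition of at least 30%, or all replicates individually reaching that 30% level; inactive = mean below 30% and not every replicate reaching it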
E-selectin induc – E-selectin induction in HUVECs, primary screen, imaging, HUVEC, immunofluorescence imaging, single point; activation, % at 7.58 µM; P16581; normalized: neutral wells 0, TNF-alpha wells 100; actives 0.37% (n = 260,000); AID 686992, 2013;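 active = mean E-selectin-positive cell signal at least 10% of the positive control, reached in at least 60% of replicates, without over 20% cell loss; inconclusive = no rule given, readout overlaps actives, possibly toxicity-flagged; inactive = the rest, including those meeting only one limit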
Target sequence (P16581 whole entry, looked up): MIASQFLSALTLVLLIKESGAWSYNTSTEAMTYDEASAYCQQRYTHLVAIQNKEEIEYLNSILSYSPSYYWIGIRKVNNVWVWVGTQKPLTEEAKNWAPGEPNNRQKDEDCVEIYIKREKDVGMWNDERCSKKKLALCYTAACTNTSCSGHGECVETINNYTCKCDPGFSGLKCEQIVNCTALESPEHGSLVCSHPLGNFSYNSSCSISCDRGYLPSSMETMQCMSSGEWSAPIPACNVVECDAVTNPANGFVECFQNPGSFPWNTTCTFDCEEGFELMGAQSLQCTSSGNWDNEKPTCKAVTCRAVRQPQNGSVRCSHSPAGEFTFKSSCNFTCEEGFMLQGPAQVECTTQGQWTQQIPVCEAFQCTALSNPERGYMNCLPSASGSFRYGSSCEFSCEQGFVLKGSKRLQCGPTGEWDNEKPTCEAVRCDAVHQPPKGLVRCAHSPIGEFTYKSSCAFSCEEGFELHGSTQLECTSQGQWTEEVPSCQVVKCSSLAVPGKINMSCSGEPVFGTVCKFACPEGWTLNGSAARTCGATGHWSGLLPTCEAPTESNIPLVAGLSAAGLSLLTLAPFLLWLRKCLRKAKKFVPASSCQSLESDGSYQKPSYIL
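Test system – human umbilical vein endothelial cells (HUVEC), E-selectin induction · Input – 3,000 HUVEC seeded per well · Buffer or medium – EGM-2, gelatin · Compound dosing – single-point compound dose · Detection – immunofluorescence imaging · Measure – percent E-selectin-positive cells · Controls – TNF-alpha high, DMSO low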
PglD DTNB – C. jejuni PglD acetyltransferase inhibitors, primary screen, biochemical, DTNB colorimetric, single point. UDP-N-acetylbacillosamine N-acetyltransferase PglD (Campylobacter jejuni). purified PglD enzyme, DTNB colorimetric CoA detection. inhibition, % at 12.5 µM. actives 0.098% (n = 360,000). AID 602405, 2012; in the data active = inhibition above about 16%, passing the limit was not always enough; inconclusive = no clear call, values can overlap the other calls
SIRT5 inh – SIRT5 desuccinylase inhibitors, primary screen, biochemical, fluorescence imaging, single point, set 5; NAD-dependent protein deacylase sirtuin-5, mitochondrial (Homo sapiens), Q9NXA8; Purified SirT5, succinyl-peptide AMC, trypsin-coupled fluorescence; inhibition, % at 15 µM; actives 1.1% (n = 330,000); AID 652115, 2013; in the data active = inhibition above about 15%; inconclusive = no clear call, values can overlap the other calls
DENV2 CPE – inhibitors of DENV2 cytopathic effect, primary screen, cell-based, plate reader, single concentration; actives 1.7% (n = 350,000); CPE inhibition, % at 9.99 µM; AID 651640, 2012; DENV2-infected cells, cytopathic effect rescue; in the data active = CPE inhibition above about 20%, passing the limit was not always enough; inconclusive = no clear call, values can overlap the other calls; tested in BHK-21 cells
Each line names hits and unclear results; the compound was inactive in the other large screens. Shown are actives, neighbours in structure and some others; about 2.5% of the full set was active somewhere.

Cn1c2ccccc2c(=O)c2cc(C#Cc3ccccn3)ccc21	none
COc1ccc(-c2nc(-c3cccc(C)c3)no2)cc1OC	SIRT5 inh 17 (no result: E-selectin induc)
Cc1ccccc1C(=O)N1CCC[C@H]1C(=O)N1CCC[C@H]1C(=O)NCc1ccccn1	none (no result: ERAP1 inh, PglD DTNB)
CN(CC(=O)Nc1cccc(F)c1)C(=O)Cn1c(=O)cnc2ccccc21	none (no result: PglD DTNB)
CO[C@H](CN(C)CC1CCOCC1)[C@@H](C)CN(C(=O)Nc1ccc(F)cc1)[C@H](C)CO	none
C[C@@H]1CCCCO[C@@H](CN(C)C(=O)CCC(F)(F)F)[C@H](C)CN([C@H](C)CO)C(=O)c2cc(N(C)C)ccc2O1	none (no result: ERAP1 inh, PglD DTNB, SIRT5 inh, DENV2 CPE)
C/C(=N\Nc1ncc(Cl)cc1Cl)c1ccc2c(c1)OCO2	SIRT5 inh 25 (no result: E-selectin induc, PglD DTNB)
CC(C)C1(C2CCCC2)NC(=O)NC1=O (stereo unspecified)	none (no result: E-selectin induc)
C[C@@H]1CN([C@H](C)CO)C(=O)Cc2cc(NC(=O)C3CC3)ccc2O[C@@H]1CN(C)Cc1ccc2c(c1)OCO2	E-selectin induc 28.9
C[C@@H]1CN([C@@H](C)CO)C(=O)c2cc(NC(=O)Cn3cnnn3)ccc2O[C@@H]1CN(C)C(=O)Nc1ccc(F)cc1	none
C[C@H]1CN([C@@H](C)CO)C(=O)c2cccc(NC(=O)c3ccncc3)c2O[C@H]1CN(C)Cc1ccc(C(=O)Nc2ccccc2N)cc1	E-selectin induc 50.9, DENV2 CPE 43.8 (no result: PglD DTNB, SIRT5 inh)
CCCN1C[C@H](C)[C@H](OC)CN(C)C(=O)c2cc(NC(=O)Nc3cccc(F)c3)ccc2OC[C@@H]1C	none (no result: ERAP1 inh, SIRT5 inh, DENV2 CPE)
CC(C)CC1C(=O)N(Cc2cn(Cc3ccco3)nn2)CCS(=O)(=O)N1Cc1ccc(-c2ccc(F)cc2)cc1 (stereo unspecified)	SIRT5 inh 17.8
COc1ccc(-n2nc(C(=O)NCC(=O)N3CCCC(C)C3)c3ccccc3c2=O)cc1Cl (stereo unspecified)	none
CSCC[C@H](NC(=O)CCn1nnc2ccccc2c1=O)C(=O)O	none (no result: ERAP1 inh, E-selectin induc, SIRT5 inh, DENV2 CPE)
C[C@H]1CN([C@@H](C)CO)C(=O)CCCn2nncc2CO[C@@H]1CN(C)S(=O)(=O)c1ccccc1F	DENV2 CPE 70
O=C(O)C1C2CCC(C2)C1C(=O)Nc1cc(F)ccc1F (stereo unspecified)	none (no result: ERAP1 inh, E-selectin induc, SIRT5 inh, DENV2 CPE)
COc1ccc(CNC(=O)C[C@@H]2C[C@H]3c4cc(NC(=O)CC5CC5)ccc4O[C@H]3[C@H](CO)O2)cc1	none (no result: ERAP1 inh, SIRT5 inh)
CO[C@H](C(=O)N(C)C[C@H]1OCc2ccccc2-c2c(n(C)c3ccccc23)C(=O)N([C@@H](C)CO)C[C@@H]1C)c1ccccc1	DENV2 CPE 26
COc1ccc(NC(=O)N(C)C[C@H]2Oc3ccc(NS(=O)(=O)c4c(C)noc4C)cc3C(=O)N([C@H](C)CO)C[C@@H]2C)cc1	DENV2 CPE 22.0
CCCNC(=O)N1CC2(CCN(C(=O)CCC)CC2)c2c(n(C)c3cc(OC)ccc23)[C@H]1CO	none (no result: PglD DTNB)
COc1ccc(C2C(C(=O)Nc3ccc(F)cc3)=C(C)Nc3nc(CCCO)nn32)cc1 (stereo unspecified)	DENV2 CPE 29 (no result: E-selectin induc, SIRT5 inh)
Cc1noc(C)c1S(=O)(=O)N(C)C[C@H]1OCCCC[C@@H](C)Oc2ccc(N(C)C)cc2C(=O)N([C@@H](C)CO)C[C@@H]1C	none
O=C(OCc1ccccc1)N1CCCC2CC1c1ccccc12 (stereo unspecified)	DENV2 CPE 43.8 (no result: E-selectin induc)
O=C1C=CC(=O)c2c(O)c(CO)c(CO)c(O)c21	SIRT5 inh 15.5 (no result: E-selectin induc, PglD DTNB)
CCC(=O)N(C)C[C@@H]1Oc2ncc(-c3ccc(C)cc3)cc2C(=O)N([C@@H](C)CO)C[C@@H]1C	none
CCOc1ccc(C=NNc2ccc(S(=O)(=O)Nc3ccccc3C(=O)O)cc2[N+](=O)[O-])cc1	SIRT5 inh 20.2 (no result: E-selectin induc)
CC(C)NC(=O)N[C@@H]1CC[C@H](CCNC(=O)C2CCCC2)O[C@H]1CO	none (no result: ERAP1 inh, SIRT5 inh)
COC(=O)C[C@H]1CC[C@H]2[C@@H](COC[C@H](O)CN2S(=O)(=O)c2ccccc2OC)O1	SIRT5 inh 17.5
COc1cc([C@H]2Oc3c(OC)cc(CCCO[C@@H]4O[C@H](CO)[C@@H](O)[C@H](O)[C@H]4O)cc3[C@@H]2CO)ccc1O	SIRT5 inh 25 (no result: E-selectin induc)
CCCC#Cc1cnc2c(c1)C(=O)N([C@@H](C)CO)C[C@H](C)[C@H](CN(C)C(=O)c1cccc(F)c1)O2	DENV2 CPE 27
